Active and inactive are the calls of the source. The rule behind the calls is not given here.
Columns and labels:
[1] = Inhibition of Escherichia coli recombinant His6-tagged DXR expressed in Escherichia coli XL-1 blue using DXP as substrate incubated for 2 mins prior to substrate addition measured after 5 mins by spectrophotometric analysis
In short: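 His-tagged E. coli DXR, assayed at pH 7.5. Inhibitor was pre-incubated with enzyme and NADPH for 2 min at 37 °C, then DXP was added to start the reaction. Activity was read as NADPH consumption at 340 nm on a UV–visible spectrophotometer, and IC50 was derived from it.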

[2] = Inhibition of Escherichia coli recombinant His6-tagged DXR expressed in Escherichia coli XL-1 blue using DXP as substrate after 5 mins by spectrophotometric analysis
In short: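 Recombinant His-tagged E. coli DXR. DXP-to-MEP conversion followed as NADPH consumption at 340 nm by UV–visible spectrophotometry, assay pH 7.5. Enzyme, NADPH and inhibitor were not pre-incubated; the reaction was started by adding DXP. IC50 derived from the rate data.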

Escherichia coli [3] = assay: Inhibition of Escherichia coli recombinant His6-tagged DXR expressed in Escherichia coli XL-1 blue using DXP as substrate at 1000 uM incubated for 2 mins prior to substrate addition measured after 5 mins by spectrophotometric analysis
[4] = Drug degradation assessed as carbon disulfide production at pH 7.5; type: physicochemical; settings: buffer
Escherichia coli [5] = assay: Inhibition of Escherichia coli recombinant His6-tagged DXR expressed in Escherichia coli XL-1 blue using DXP as substrate at 1000 uM after 5 mins by spectrophotometric analysis
Escherichia coli [6] = assay: Ratio of IC50 for Escherichia coli recombinant His6-tagged DXR without preincubation to IC50 for Escherichia coli recombinant His6-tagged DXR with preincubation

## CSC(=S)NCCP(=O)(O)O
[1]
  IC50: 2700 µM
[2]
  IC50: 2800 µM

## NNC(=O)CCCP(=O)(O)O
[1]
  IC50: 1000 µM
[2]
  IC50: 1800 µM

## CN(CCP(=O)([O-])O)C(=S)[S-].[Na+].[Na+]
Escherichia coli [3]
  inhibition: inactive
[4]
  Drug degradation: Active
Escherichia coli [5]
  inhibition: inactive

## O=P(O)(O)CCCc1cccc(O)c1O
Escherichia coli [3]
  inhibition: inactive
Escherichia coli [5]
  inhibition: inactive

## CSC(=S)N(C)CCCP(=O)(O)O
Escherichia coli [3]
  inhibition: inactive
Escherichia coli [5]
  inhibition: inactive

## O=P(O)(O)CCc1cccc(O)c1O
[1]
  IC50: 1200 µM
[2]
  IC50: 2000 µM

## CN(O)C(=O)CCCP(=O)(O)O
Escherichia coli [6]
  Ratio IC50: 10
[1]
  IC50: 0.048 µM
[2]
  IC50: 0.5 µM

## CN(CCCP(=O)([O-])O)C(=S)[S-].[Na+].[Na+]
Escherichia coli [3]
  inhibition: inactive
[4]
  Drug degradation: Active
Escherichia coli [5]
  inhibition: inactive

## O=CN(O)CCCP(=O)(O)O [FOSMIDOMYCIN]
Escherichia coli [6]
  Ratio IC50: 8
[1]
  IC50: 0.032 µM
[2]
  IC50: 0.25 µM

## CON(C)C(=O)CCCP(=O)(O)O
[1]
  IC50: 3800 µM
[2]
  IC50: 6900 µM

## CONC(=O)CCCP(=O)(O)O
[1]
  IC50: 930 µM
[2]
  IC50: 11500 µM

Source: ChEMBL document CHEMBL2157892, “Modifications around the hydroxamic acid chelating group of fosmidomycin, an inhibitor of the metalloenzyme 1-deoxyxylulose 5-phosphate reductoisomerase (DXR)” (Bioorg Med Chem Lett, 2012)
